A short description of one data set: cells. Particulars: Homo sapiens, 7dF3. The format is cell-based.
A short description of data set [1]: Drug metabolism in human liver microsome at 10 uM after 30 mins by LC-MS analysis. The format is ADME. To be noted: liver microsomes, read-out: Drug metabolism. (In general: Liver microsomes are vesicles of endoplasmic reticulum, rich in cytochrome P450 enzymes.)
Data set [2] in a line: Drug metabolism in mouse liver microsome at 10 uM after 30 mins by LC-MS analysis. To be noted: liver microsomes, read-out: Drug metabolism. Type of data set: ADME.
For another data set, the system named is Liver microsome. The data set is described as follows: Intrinsic clearance in rat liver microsome at 1 uM preincubated for 5 mins by LC-MS analysis. Type of data set: ADME. To be noted: microsomes.
The nature of data set [3]: Aqueous solubility of the compound. Type of data set: physicochemical. To be noted: buffer.
Data set [4] is described as follows: Inhibition of WNT signaling in human T-Rex HEK293 Tet-O cells harboring Dvl2 after 4 days by luciferase reporter assay. The format is cell-based. Particulars: HEK293, 96 h. In outline: (§1)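 HEK293 T-Rex Tet-O cells stably carrying TCF-firefly luciferase-IRES-GFP reporter plus Tet-inducible cDNA (ΔN-LRP6, Dvl2, Axin-GID, ΔN-β-catenin or VP16-TCF4) introduced by FLP-FRT recombination; seeded from frozen at 40 000/well; day 3 compound added, eight concentrations 30 μM to 14 nM (final), with doxycycline hyclate; day 4 cells lysed, firefly luciferase luminescence read.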
Background: A reporter such as luciferase makes a cellular process visible.

A short description of data set [5]: Inhibition of WNT signaling in human T-Rex HEK293 Tet-O cells harboring degradation resistant form of beta-catenin after 4 days by luciferase reporter assay. The format is cell-based. Particulars: HEK293, 96 h. A digest of the protocol: as §1
Data set [6] is described as follows: Inhibition of WNT signaling in human T-Rex HEK293 Tet-O cells harboring constitutively active VP16-TCF in absence of beta-catenin after 4 days by luciferase reporter assay. The format is cell-based. Particulars: HEK293, 96 h. A digest of the protocol:
as §1

A short description of data set [7]: Inhibition of WNT signaling in human T-Rex HEK293 Tet-O cells harboring constitutively active deltaN-LRP6 after 4 days by luciferase reporter assay. Type of data set: cell-based. Particulars: HEK293, 96 h. In outline:
as §1

The nature of data set [8]: Inhibition of WNT signaling in human T-Rex HEK293 Tet-O cells harboring dominant negative form of Axin GSK3beta-interacting domain after 4 days by luciferase reporter assay. The format is cell-based. To be noted: HEK293, 96 h. A digest of the protocol:
as §1

A short description of data set [9]: Apparent permeability in human Caco2 cells after 2 hrs by LC-MS/MS analysis. Type of data set: ADME, cell-based, Caco-2. To be noted: Caco-2. (Passage across Caco-2 layers is used to estimate intestinal permeability.)

Converted amounts (≈) assume the structure as drawn.

On to `Cc1cncc(-c2ccc(N3CCOCC3)cc2)c1N1CCC2(CCNC2=O)CC1`, for which the IC50 (usually the midpoint of a concentration-inhibition curve) in the data set “cells” is 113 nM. Further, the metabolised at 0.5 h, 10 µM in data set [1] stood at 5%; in [2], 26%.
In “cells”, `CN(C)c1ccc(-c2cncc(Cl)c2N2CCC(C(N)=O)CC2)cc1` displayed an IC50 of 123 nM.
The compound `O=C1NCCC12CCN(c1c(Cl)cncc1-c1ccc(C3CCOCC3)cc1)CC2` had a CLint in the data set on Liver microsome of 111 µL/min/mg.
Compound `NC(=O)C1CCN(c2ccncc2-c2ccccc2)CC1` returned an IC50 in “cells” of 3260 nM. Besides, the metabolised at 0.5 h, 10 µM in [1] was found to be 4%; in data set [2] it was 23%.
`C=C(C)c1cncc(-c2ccc(N3CCOCC3)cc2)c1N1CCC2(CCNC2=O)CC1` returned an IC50 in “cells” of 12 nM. Moreover, in data set [2], the metabolised at 0.5 h, 10 µM came to 39%.
For the compound `NCC1CCN(c2c(Cl)cncc2Cl)CC1`, the IC50 in “cells” is 10000 nM.
`Cn1cc(-c2cncc(-c3ccc(N4CCOCC4)cc3)c2N2CCC3(CCNC3=O)CC2)cn1`: in the data set “cells”, half-maximal inhibition (IC50) was put at 1200 nM.
In turn, `CN1CCN(c2ccc(-c3cncc(Cl)c3N3CCC4(CCNC4=O)CC3)cc2)CC1` returned a CLint with Liver microsome of 10 µL/min/mg.
`O=C1CC2(CCN(c3c(Cl)cncc3-c3ccc(N4CCOCC4)cc3)CC2)C(=O)N1` registered an IC50 in “cells” of 6 nM. The metabolised at 0.5 h, 10 µM was 24% in [1] and 25% in data set [2]. The solubility (in general, how much of the substance goes into solution per volume) in data set [3] came out at 3 µg/mL (≈ 6.8 µM).
The compound `CC1(C(N)=O)CCN(c2c(Cl)cncc2-c2ccc(N3CCOCC3)cc2)CC1` came in with a concentration for half-maximal inhibition (IC50) in the data set “cells” of 87 nM. Also, the values for the metabolised at 0.5 h, 10 µM in [1] and in [2] were 21% and 20%, respectively.
Consider `NC(=O)C1CCN(c2c(Cl)cccc2Cl)CC1`, for which it took 27900 nM to reach half-maximal inhibition in “cells” (IC50).
On the same count and under the same terms, as for `COCCNC(=O)C1CCN(c2c(Cl)cncc2Cl)CC1`, the figure is greater than 30000 nM.
The compound `O=C1NCCC12CCN(c1c(Cl)cncc1-c1ccc(-c3cnoc3)cc1)CC2` had a CLint with Liver microsome of 136 µL/min/mg.
For the compound `NC(=O)C1CCN(c2ccncc2Cl)CC1`, half-maximal inhibition in “cells” (IC50) was put at 23000 nM. Also, the metabolised at 0.5 h, 10 µM in [1] worked out at 8%.
`NC(=O)C1CCN(c2c(Cl)cncc2-c2ccc(N3CCOCC3)cc2)CC1` had an IC50 in “cells” of 42 nM. Also, the metabolised at 0.5 h, 10 µM stood at 19% in data set [1] and 21% in data set [2].
In the data set “cells”, `NC(=O)C1CCN(c2c(Cl)cncc2-c2cccnc2)CC1` registered an IC50 of 1100 nM. For the same compound, the metabolised at 0.5 h, 10 µM in data set [1] was found to be 6%; in data set [2], 37%.
Take `Clc1cncc(Cl)c1N1CCCCC1`: in the data set “cells”, the IC50 was greater than 30000 nM.
`CS(=O)(=O)c1ccc(-c2cncc(Cl)c2N2CCC(C(N)=O)CC2)cc1` had an IC50 in “cells” of 1670 nM. Also, the metabolised at 0.5 h, 10 µM in data set [1] was determined as 0%; in data set [2], 29%.
For `CC(C)c1cncc(-c2ccc(N3CCOCC3)cc2)c1N1CCC2(CCNC2=O)CC1`, 78 nM corresponded to half-maximal inhibition in “cells” (IC50). For the same compound, the figures for the metabolised at 0.5 h, 10 µM in data set [1] and in data set [2] were 38% and 17%, respectively.
Turning to `COc1ccc(-c2cncc(Cl)c2N2CCC(C(N)=O)CC2)cc1`, the IC50 in [4] turned out to be 20 nM; in [5], 70 nM; in “cells”, 37 nM; in [6], 230 nM; in data set [7] it was 20 nM; in [8], 24 nM. In addition, the metabolised at 0.5 h, 10 µM in data set [1] came out at 30%; in data set [2], 84%.
As to `Cn1ccc(-c2ccc(-c3cncc(Cl)c3N3CCC4(CCNC4=O)CC3)cc2)n1`, the CLint in the data set on Liver microsome stood at 97 µL/min/mg.
Same read-out and setting: as for `O=C1NCCC12CCN(c1c(Cl)cncc1-c1ccc(N3CCCCC3)cc1)CC2`, the figure is 225 µL/min/mg; as for `Cn1ncc2cc(-c3cncc(Cl)c3N3CCC4(CCNC4=O)CC3)ccc21`, 66 µL/min/mg.
On to `O=C(Nc1ccccc1)C1CCN(c2c(Cl)cncc2Cl)CC1`, for which the half-maximal inhibitory concentration (IC50) in the data set “cells” was greater than 30000 nM.
Compound `Cn1cc(-c2cncc(Cl)c2N2CCC(C(N)=O)CC2)cn1` showed a half-inhibitory concentration (IC50) in the data set “cells” of 778 nM. The results for the metabolised at 0.5 h, 10 µM in [1] and in data set [2] were 4% and 27%, respectively.
As to `NC(=O)C1CCN(c2c(Cl)cncc2-c2ccncc2)CC1`, the midpoint of inhibition in the data set “cells”, the IC50, lay at 728 nM. Besides, the metabolised at 0.5 h, 10 µM came to 5% in data set [1] and 40% in [2].
In the data set “cells”, `O=C1NCCC12CCN(c1c(Cl)cncc1-c1ccc(N3CCOCC3)cc1)C2` (racemic) gave an IC50 of 55 nM. For the same compound, the metabolised at 0.5 h, 10 µM in [2] came out at 42%.
In turn, `O=C1NCCC12CCN(c1c(Cl)cncc1-c1ccc(-c3ccncc3)cc1)CC2` registered a CLint in the data set on Liver microsome of 99 µL/min/mg.
In the case of `NC(=O)C1CCN(c2c(Br)cncc2Br)CC1`, it took 360 nM to reach half-maximal inhibition in “cells” (IC50). The metabolised at 0.5 h, 10 µM in data set [1] was 13%; in [2], 35%.
As to `Cn1cc(-c2ccc(-c3cncc(Cl)c3N3CCC4(CCNC4=O)C3)cc2)cn1` (racemic), the CLint in the data set on Liver microsome worked out at 213 µL/min/mg.
Consider `O=C1CC2(CCN(c3c(Cl)cncc3-c3ccc(N4CCOCC4)cc3)CC2)CN1`, for which inhibition in the data set “cells” was half-maximal at 746 nM (IC50).
In the data set with Liver microsome, `Cn1cc(-c2ccc(-c3cncc(Cl)c3N3CCC4(CCNC4=O)C3)cc2)cn1` (single isomer, unassigned; enantiomer 2) had a CLint of 124 µL/min/mg.
In “cells”, `CN1CCC2(CCN(c3c(Cl)cncc3-c3ccc(N4CCOCC4)cc3)CC2)C1=O` came in with an IC50 of 715 nM.
`CNC(=O)C1CCN(c2c(Cl)cncc2Cl)CC1`: the 50% inhibitory concentration (IC50) in the data set “cells” is 12500 nM. The metabolised at 0.5 h, 10 µM in [1] was 13%; in [2], 57%.
Compound `CN(C)C(=O)C1CCN(c2c(Cl)cncc2Cl)CC1` showed an IC50 in “cells” of 26000 nM. The metabolised at 0.5 h, 10 µM in data set [1] was 22%; in [2], 99%.
For the compound `N#CC1CCN(c2c(Cl)cncc2-c2ccc(N3CCOCC3)cc2)CC1`, it took 70 nM to reach half-maximal inhibition in “cells” (IC50). The metabolised at 0.5 h, 10 µM in data set [2] worked out at 78%.
`NC(=O)C1CCN(c2ccncc2)CC1` registered an IC50 in “cells” greater than 30000 nM.
The compound `NC(=O)C1CCN(c2c(Cl)cncc2-c2cn[nH]c2)CC1` returned a half-inhibitory concentration (IC50) in “cells” of 1700 nM. Further, the metabolised at 0.5 h, 10 µM in data set [1] is 6%; in data set [2], 88%.
Compound `O=C1NCCC12CCN(c1c(-c3ccc(N4CCOCC4)cc3)cncc1C1CC1)CC2` gave an IC50 in “cells” of 1000 nM.
Regarding `NC(=O)C1CCN(c2c(Cl)cncc2-c2cccs2)CC1`, in the data set “cells”, the concentration for half-maximal inhibition (IC50) was 40 nM. For the same compound, the metabolised at 0.5 h, 10 µM was 27% in data set [1] and 97% in data set [2].
`O=C1NCCC12CCN(c1c(Cl)cncc1-c1ccc3cnccc3c1)CC2`: in [9], the Papp (usually a coefficient for how fast a substance crosses the barrier) at 2 h came to 24 ×10⁻⁶ cm/s.
In turn, `O=C(C1CCN(c2c(Cl)cncc2Cl)CC1)N1CCOCC1` returned an IC50 in “cells” of 44600 nM.
Still for that read-out and setting: as for `O=C1NCCC12CCN(c1c(-c3ccccc3)cncc1-c1ccc(N3CCOCC3)cc1)CC2`, the figure is greater than 30000 nM.
Turning to `NC(=O)C1CCN(c2c(Cl)cncc2-c2ccccc2)CC1`, the IC50 in the data set “cells” stood at 88 nM. In addition, the metabolised at 0.5 h, 10 µM came to 6% in data set [1] and 56% in [2].
In the data set “cells”, `NC(=O)C1CCN(c2c(Cl)cncc2-c2ccc(F)cc2)CC1` yielded an IC50 of 87 nM. Besides, the metabolised at 0.5 h, 10 µM in data set [2] was determined as 52%.
`O=C1NCCC12CCCN(c1c(Cl)cncc1-c1ccc(N3CCOCC3)cc1)C2` (racemic) showed an IC50 in the data set “cells” of 5700 nM.
Compound `Cn1cc(-c2ccc(-c3cncc(Cl)c3N3CCC4(CCNC4=O)C3)cc2)cn1` (stereo in doubt; 79) had a CLint with Liver microsome of 298 µL/min/mg.
For the compound `NC(=O)C1CCN(c2c(Cl)cncc2-c2cccc(N3CCOCC3)c2)CC1`, the IC50 in “cells” amounted to 309 nM. The values for the metabolised at 0.5 h, 10 µM in data set [1] and in data set [2] were 39% and 38%, respectively.

The values above are taken from ChEMBL document CHEMBL3407438, “Discovery of potent, orally bioavailable, small-molecule inhibitors of WNT signaling from a cell-based pathway screen” (J Med Chem, 2015).
